# Laboratory results published in PubChem BioAssay AID1381 (University of Pittsburgh Molecular Library Screening Center, 2008).
# The campaign covered roughly 220,000 compounds. About 1,000 (0.45%) were called active.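 The calls were made as follows: active = plate z-score of nuclear minus cytoplasmic receptor signal below a set negative limit, without overly bright fluorescence or cell loss (cut at about -3.5 in these data, passing the limit was not always enough); inactive = the rest, inconclusive results apart.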 Only a selection was taken, and actives are over-represented in it overall.
# Experiment: inhibitors of GR-EGFP nuclear translocation, primary screen, dynein cargo transport inhibitor project, imaging, high-content, 3617.4 mouse cells (AID 1381)
# Details: stimulated with dexamethasone, 1 µM
# In short: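 Buffer or medium: tet-free medium with charcoal-stripped serum / Also added: dexamethasone agonist, 1.0 µM final, for 30 min / Timing: induction 48 h, compound 1 h, agonist 30 min / Measured by: high-content fluorescence imaging after fixation / Read-out: nuclear-to-cytoplasmic GR-EGFP distribution per well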
# [1] = measured here: cell count per field, at 20 µM
# [2] = measured here: cytoplasmic GR-EGFP intensity, at 20 µM, stronger effect = higher value
# [3] = measured here: nuclear GR-EGFP intensity, at 20 µM, stronger effect = lower value
# [4] = measured here: cell count per field, at 50 µM
# [5] = measured here: cytoplasmic GR-EGFP intensity, at 50 µM, stronger effect = higher value
# [6] = measured here: nuclear GR-EGFP intensity, at 50 µM, stronger effect = lower value
SMILES,"z-score (at 20 µM, stronger effect = lower value)",z-score [1],z-score [2],z-score [3],"z-score (at 50 µM, stronger effect = lower value)",z-score [4],z-score [5],z-score [6]
COc1cccc(-c2ccc(SCC(=O)N3CCN(c4ccccc4)CC3)nn2)c1,1.32 (inactive),-1.03,-0.273,1.04,–,–,–,–
CCC(=O)Nc1cccc(C2=NOC3(C2)C[C@@H](C(N)=O)N(C(=O)c2cc([N+](=O)[O-])cc([N+](=O)[O-])c2C)C3)c1 (stereo not given in full),-0.341 (inactive),-0.348,-0.641,0.119,–,–,–,–
COc1ccc(NC(=O)/C(Cl)=C(/Cl)S(=O)Cc2ccc(C)cc2)cn1 (stereo not given),-5.02 (inactive),-1.31,4.96,-1.87,–,–,–,–
Cc1c(Cl)cccc1NC(=O)CC1SC(=NCC2CCCO2)NC1=O (stereo not given),-0.0448 (inactive),-0.163,-0.258,0.413,–,–,–,–
CCOC(=O)C(=Cc1ccccc1OC)C(=O)OCC,-5.08 (active),0.0073,1.43,-2.52,–,–,–,–
Cc1ccccc1C(=O)Nc1ccc(N2CCCCCC2)cc1,-0.0609 (inactive),-0.96,0.105,0.497,–,–,–,–
O=C(Nc1ccc(F)cc1)C1CCN(C(=O)c2ccc([N+](=O)[O-])cc2)CC1,-0.907 (inactive),0.228,0.208,-0.321,–,–,–,–
O=c1[nH][nH]c(=O)c2cc(N3CCCC3)ccc12,-0.37 (inactive),0.302,-0.256,0.0156,–,–,–,–
COC(=O)/C=C\C(=O)Nc1cccc([N+](=O)[O-])c1,-4.05 (active),-0.741,1.08,-2.26,–,–,–,–
O=C(COC(=O)c1ccccc1)Nc1cccc(S(=O)(=O)N2CCOCC2)c1,0.599 (inactive),-0.0984,-0.271,0.704,–,–,–,–
Cc1cc(NC(=O)CSc2nc3cc(Cl)ccc3c(=O)n2Cc2ccco2)no1,2.31 (inactive),-1.55,-0.306,1.39,–,–,–,–
Clc1ccc(CN2CCN(/N=C/c3cccnc3)CC2)cc1,-0.266 (inactive),0.201,-0.295,-0.167,–,–,–,–
CS(=O)(=O)c1ccc(Cl)c(NC(=O)Nc2ccccc2)c1,1.27 (inactive),-0.472,-0.245,0.728,–,–,–,–
Cc1c(C#N)c(NC(=O)c2ccccc2)n(Cc2ccccc2)c1C,-0.291 (inactive),0.341,-0.155,-0.456,–,–,–,–
CCn1c(SCc2cc(=O)n3ccsc3n2)nc2ccccc21,-0.0624 (inactive),-0.534,-0.319,0.783,–,–,–,–
CCN(CC)S(=O)(=O)c1ccc2c3c(cccc13)C(=O)S2,–,–,–,–,-0.224 (inactive),0.583,-0.26,-0.962
COc1ccc(-c2cc(C(F)(F)F)nc(S(C)(=O)=O)n2)cc1OC,-5.48 (active),0.235,1.61,-2.61,–,–,–,–
CC(=O)NCC(=O)N1CCCC(C(=O)c2ccc3c4c(cccc24)CC3)C1 (stereo not given),0.368 (inactive),-0.117,-0.201,0.261,–,–,–,–
OCC(CO)(CO)NCc1ccc(-c2ccccc2)cc1,-0.998 (inactive),0.791,-0.231,-0.299,–,–,–,–
CCCCCCc1cc2cc(-c3nnc(-c4cccc(OC)c4)o3)c(=O)oc2cc1O,–,–,–,–,-2.6 (inactive),-0.146,22.1,2.79

SMILES,"z-score (at 20 µM, stronger effect = lower value)",z-score [1],z-score [2],z-score [3],"z-score (at 50 µM, stronger effect = lower value)",z-score [4],z-score [5],z-score [6]
O=C(NCc1cccnc1)c1cccc(-c2cc3ccccc3oc2=O)c1,-0.31 (inactive),0.631,-0.22,-0.235,–,–,–,–
CCOc1ccccc1N1CCN(C(=O)COc2ccc3c(C)cc(=O)oc3c2)CC1,1.35 (inactive),-0.138,-0.356,0.787,–,–,–,–
O=C(O)c1ccccc1OCc1ccccc1Cl,1.56 (inactive),-0.166,-0.834,1.06,–,–,–,–
CCOC(=O)CN(Cc1ccc(OC)c(OC)c1)S(=O)(=O)c1ccc(OC)cc1,-0.369 (inactive),0.666,-0.0278,0.0349,–,–,–,–
O=C1/C(=C/c2ccc3c(c2)OCO3)CCC/C1=C\c1ccc2c(c1)OCO2,0.645 (inactive),-1.87,1.28,0.356,–,–,–,–
CCN(CC)c1ccc2cc(C(=O)O)c(=O)oc2c1,0.513 (inactive),-0.14,-0.259,0.0952,–,–,–,–
CCCc1nc2oc3c(=O)[nH]cnc3c2c2c1COC(C)(C)C2,-0.456 (inactive),0.775,-0.274,-0.288,–,–,–,–
C=CCOC(=O)C1=C[C@@H](c2ccccc2)C[C@@H](OCc2ccc(CO)cc2)O1,-0.243 (inactive),-0.581,-0.228,0.233,–,–,–,–
Cc1ccc(CN2CCC(N3CCC(C(=O)NCC4CCCO4)CC3)CC2)o1 (stereo not given),0.0309 (inactive),-0.115,-0.27,0.507,–,–,–,–
O=C(Nc1ccn(Cc2ccccc2)n1)c1n[nH]c([N+](=O)[O-])c1Cl,1.15 (inactive),-1.23,-0.194,0.757,–,–,–,–
O=C1/C(=C\c2cccnc2)CN(Cc2ccccc2)C/C1=C\c1cccnc1,-3.59 (active),-0.00204,0.672,-2.16,–,–,–,–
Cn1c(=O)c([N+](=O)[O-])c(Oc2ccccc2)c2ccccc21,-6.51 (active),0.669,1.62,-2.76,–,–,–,–
O=c1[nH]c(N2CCN(Cc3ccc4c(c3)OCO4)CC2)nc2c1CCCC2,-1.03 (inactive),2.27,-0.309,-0.0483,–,–,–,–
COC(=O)c1cc(C(=O)N(Cc2ccccc2)c2ccccn2)cc([N+](=O)[O-])c1,-0.154 (inactive),-0.0688,-0.223,-0.31,–,–,–,–
O=C(NCCOCc1ccc(Cl)cc1)c1ncn[nH]1,0.731 (inactive),-0.271,-0.00295,0.605,–,–,–,–
COc1ccc(CCc2nnc(CCC(=O)NCc3cnn(-c4ccccc4C)c3)o2)cc1,1.76 (inactive),-1.6,-0.0906,1.43,–,–,–,–
O=C(c1cccs1)N1CCN(C(=O)N2CCOCC2)CC1,-0.705 (inactive),0.766,-0.299,-0.226,–,–,–,–
COC(=O)c1ccc(CSc2nnc(N)s2)o1,-0.747 (inactive),0.802,-0.292,-0.243,–,–,–,–
Cc1ccc(Cl)cc1N1CCN(C(=O)c2cccc3c(=O)c(C)c(-c4ccccc4)oc23)CC1,-0.56 (inactive),0.953,-0.179,-0.287,–,–,–,–
COc1cc2c(cc1OC)C(Nc1ccc(S(N)(=O)=O)cc1)=NC(C)(C)C2,0.371 (inactive),0.476,-0.265,0.242,–,–,–,–

SMILES,"z-score (at 20 µM, stronger effect = lower value)",z-score [1],z-score [2],z-score [3],"z-score (at 50 µM, stronger effect = lower value)",z-score [4],z-score [5],z-score [6]
O=C(NCCCN1CCOCC1)c1ccc([N+](=O)[O-])cc1[N+](=O)[O-],-0.163 (inactive),0.317,-0.243,0.0502,–,–,–,–
Cc1ccc(/C=N/NC(=S)NC2CCCCC2)o1,-0.738 (inactive),-0.0991,-0.777,-0.608,–,–,–,–
O=[N+]([O-])c1ccc(NCCCN2CCOCC2)c(Cl)c1,0.346 (inactive),-0.149,0.0336,0.676,–,–,–,–
COc1ccc(C(=O)NCC(=O)N/N=C/c2ccc([N+](=O)[O-])s2)cc1OC,-0.653 (inactive),0.617,-0.211,-0.24,–,–,–,–
Cc1ccc(Cn2c(C)nc3c(c2=O)c2nc4ccccc4nc2n3Cc2ccco2)cc1,–,–,–,–,-4.55 (active),-0.433,0.482,-1.83
O=C(Nc1ccc(F)cc1)c1cccnc1N1CCOCC1,–,–,–,–,0.0462 (inactive),1.37,-0.00933,0.174
Fc1ccccc1/C=C1\CCCC2=C1Nc1ncnn1C2c1ccccc1F (stereo not given),-4.08 (active),0.757,0.917,-1.5,–,–,–,–
CC1CCN(C(=O)c2ccc(CSc3ccc(Cl)cc3)cc2)CC1,-0.555 (inactive),0.71,-0.258,-0.29,–,–,–,–
NS(=O)(=O)c1ccc(CCNC(=O)NC2CCCCC2)cc1,0.431 (inactive),0.299,-0.269,0.126,–,–,–,–
CCN(CC)Cc1csc2ccc(Br)cc12,-0.627 (inactive),1.15,-0.13,0.249,–,–,–,–
COc1ccc2c(c1)cc1n2CCN=C1NN,1.67 (inactive),-0.465,-0.0728,0.848,–,–,–,–
COc1ccc(C(=O)NCC(=O)N/N=C/c2ccc([N+](=O)[O-])o2)cc1OC,-4.33 (active),0.928,0.52,-1.68,–,–,–,–
CC(C)(C)OC(=O)NCCCCCC(=O)N/N=C/c1coc2ccccc2c1=O,-0.131 (inactive),-0.0505,-0.202,-0.314,–,–,–,–
Cc1ccc(C(C)NC(=O)Cn2nc(C)c([N+](=O)[O-])c2C)cc1 (stereo not given),-0.784 (inactive),0.727,-0.261,-0.607,–,–,–,–
CCOc1ccc(C(=O)NC2CCN(CC(=O)NCc3cccs3)CC2)cc1,-1.07 (inactive),-0.199,-0.19,-0.737,–,–,–,–
CCc1c(SCCC(=O)O)nc2ccccc2c1C,-0.704 (inactive),0.903,-0.252,-0.0559,–,–,–,–
Nc1ccccc1SC(C[N+](=O)[O-])c1ccccc1 (stereo not given),-4.57 (active),-0.167,2.56,-1.84,–,–,–,–
Clc1cccc(-c2nc3nc4ccccc4nc3n2Cc2ccco2)c1,-4.09 (active),0.0368,2.09,-1.78,–,–,–,–
O=C(/C=C/c1cccs1)c1cc(Cl)ccc1OC(=O)N1CCOCC1,-4.66 (active),0.865,0.34,-2.08,–,–,–,–
Cc1nn(C)c(Oc2ccccc2)c1[N+](=O)[O-],-0.413 (inactive),0.292,-0.104,0.119,–,–,–,–
